Laboratory results: ChEMBL document CHEMBL2010685, “Synthesis and biological evaluation of novel bifendate derivatives bearing 6,7-dihydro-dibenzo[c,e]azepine scaffold as potent P-glycoprotein inhibitors” (Eur J Med Chem, 2012)
The source made the active and inactive calls. No cut-off for these calls is given here.

How the values were obtained:
[1] = Cytotoxicity against human K562/A02 cells expressing p-glycoprotein after 72 hrs by MTS assay; assay type: functional, cell-based; details: K562/A02, 72 h
Outline: (§1)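 K562 and K562/A02 cells (1 × 10⁴/well) seeded in RPMI-1640 and incubated 24 h. Exponentially growing cells then exposed to various compound concentrations for 72 h at 37 °C (5% CO₂, 95% humidity). MTS added for 3 h more, absorbance read at 490 nm. IC₅₀ from dose-response curves, mean of triplicate experiments.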

K562 [2] = assay: Cytotoxicity against human K562 cells after 72 hrs by MTS assay; assay type: functional, cell-based; details: K562, 72 h; outline: as §1
[3] = target: T1, ATP-dependent translocase ABCB1 (Homo sapiens, UniProt P08183); assay: Inhibition of p-glycoprotein in human K562/A02 cells assessed as accumulation of rhodamine 123 at 10 uM by flow cytometry relative to control; assay type: cell-based; details: k562/a02, 10 µM
T1 sequence (P08183 whole entry): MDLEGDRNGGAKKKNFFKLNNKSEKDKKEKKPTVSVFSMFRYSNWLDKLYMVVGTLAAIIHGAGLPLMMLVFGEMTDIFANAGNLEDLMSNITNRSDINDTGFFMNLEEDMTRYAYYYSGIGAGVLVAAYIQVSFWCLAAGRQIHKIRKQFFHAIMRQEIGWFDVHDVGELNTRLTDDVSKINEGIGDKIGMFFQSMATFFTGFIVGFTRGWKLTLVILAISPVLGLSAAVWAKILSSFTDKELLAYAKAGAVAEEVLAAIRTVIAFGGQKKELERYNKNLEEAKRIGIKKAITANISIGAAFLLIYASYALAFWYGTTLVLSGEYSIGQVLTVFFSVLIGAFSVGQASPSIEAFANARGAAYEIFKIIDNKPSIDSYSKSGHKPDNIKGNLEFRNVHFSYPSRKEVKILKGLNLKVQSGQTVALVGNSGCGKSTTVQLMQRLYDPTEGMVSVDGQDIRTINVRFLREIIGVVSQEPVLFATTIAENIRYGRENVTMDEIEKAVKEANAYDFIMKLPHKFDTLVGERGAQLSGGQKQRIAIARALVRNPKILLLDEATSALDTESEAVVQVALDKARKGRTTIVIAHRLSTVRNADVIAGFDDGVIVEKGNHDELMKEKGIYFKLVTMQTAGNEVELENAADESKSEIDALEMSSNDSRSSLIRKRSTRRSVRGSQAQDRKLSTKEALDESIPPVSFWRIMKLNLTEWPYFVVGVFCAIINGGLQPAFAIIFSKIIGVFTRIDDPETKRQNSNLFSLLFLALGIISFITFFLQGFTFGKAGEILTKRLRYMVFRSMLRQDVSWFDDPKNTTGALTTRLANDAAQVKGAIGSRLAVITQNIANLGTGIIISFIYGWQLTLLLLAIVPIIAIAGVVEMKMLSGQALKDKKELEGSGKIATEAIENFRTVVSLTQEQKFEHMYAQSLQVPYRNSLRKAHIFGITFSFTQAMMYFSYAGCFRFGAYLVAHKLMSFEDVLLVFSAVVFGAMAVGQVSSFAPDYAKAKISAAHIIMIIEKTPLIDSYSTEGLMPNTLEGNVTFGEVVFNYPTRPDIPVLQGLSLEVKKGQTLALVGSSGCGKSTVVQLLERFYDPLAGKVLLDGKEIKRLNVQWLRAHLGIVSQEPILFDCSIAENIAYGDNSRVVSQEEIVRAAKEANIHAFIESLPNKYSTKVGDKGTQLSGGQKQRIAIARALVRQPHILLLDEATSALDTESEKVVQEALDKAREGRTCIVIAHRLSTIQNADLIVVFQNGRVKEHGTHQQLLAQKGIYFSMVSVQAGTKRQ
Outline: (§2)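 Rh123 or adriamycin (0.5) then added for 30 min. Stopped with ice-cold PBS and centrifugation, washed three times in ice-cold PBS, analysed by flow cytometry. Fluorescence expressed as fold of 0.1% DMSO control; three independent experiments.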

K562/A02 [4] = assay: Reversal of p-glycoprotein-mediated multidrug-resistant in human K562/A02 cells assessed as increase of adriamycin-induced cytotoxic effect at 2.5 uM after 72 hrs by MTS assay; assay type: cell-based
Outline: (§3)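 Viability by MTS assay. Survival rate expressed as percent growth relative to untreated control, mean ± S.D. of three independent experiments.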

[5] = Cytotoxicity against human K562/A02 cells expressing p-glycoprotein assessed as cell killing at 5 uM after 72 hrs by MTS assay; assay type: cell-based; details: k562/a02, 72 h
[6] = target: T1, ATP-dependent translocase ABCB1; assay: Inhibition of p-glycoprotein mRNA expression in human K562/A02 cells at 5 uM after 72 hrs by RT-PCR analysis; assay type: functional, cell-based; details: k562/a02, 72 h
[7] = target: T1, ATP-dependent translocase ABCB1; assay: Inhibition of p-glycoprotein protein expression in human K562/A02 cells at 5 uM after 72 hrs by Western blot analysis; assay type: functional, cell-based; details: k562/a02, 72 h
K562 [8] = assay: Cytotoxicity against human K562 cells assessed as cell killing at 5 uM after 72 hrs by MTS assay; assay type: cell-based; details: k562, 72 h
[9] = target: T1, ATP-dependent translocase ABCB1; assay: Inhibition of p-glycoprotein in human K562/A02 cells assessed as accumulation of rhodamine 123 by flow cytometry; assay type: cell-based; outline: as §2
K562 [10] = assay: Induction of rhodamine 123 accumulation in human K562 cells at 0.3 to 10 uM by flow cytometry; assay type: functional, cell-based; outline: as §2
K562 [11] = assay: Induction of adriamycin accumulation in human K562 cells at 0.3 to 10 uM by flow cytometry; assay type: functional, cell-based; outline: as §2
[12] = target: T1, ATP-dependent translocase ABCB1; assay: Inhibition of p-glycoprotein-mediated rhodamine 123 efflux in human K562/A02 cells after 60 mins by fluorescence microscopic analysis; assay type: cell-based; details: k562/a02, 1 h
[13] = target: T1, ATP-dependent translocase ABCB1; assay: Inhibition of p-glycoprotein-mediated rhodamine 123 efflux in human K562/A02 cells at 2.5 uM after 60 mins by fluorescence microscopic analysis; assay type: cell-based; details: k562/a02, 1 h
K562/A02 [14] = assay: Reversal of p-glycoprotein-mediated multidrug-resistant in human K562/A02 cells assessed as increase of adriamycin-induced cytotoxic effect at 1.25 uM after 72 hrs by MTS assay; assay type: cell-based; outline: as §3
[15] = Cytotoxicity against human K562/A02 cells expressing p-glycoprotein assessed as cell survival rate at 1.25 uM after 72 hrs by MTS assay; assay type: cell-based; details: read-out: Activity
K562/A02 [16] = assay: Reversal of p-glycoprotein-mediated multidrug-resistant in human K562/A02 cells assessed as increase of adriamycin-induced cytotoxic effect at 5 uM after 72 hrs by MTS assay; assay type: cell-based; outline: as §3
K562/A02 [17] = assay: Reversal of p-glycoprotein-mediated multidrug-resistant in human K562/A02 cells assessed as increase of adriamycin-induced cytotoxic effect after 72 hrs by MTS assay; assay type: cell-based; outline: as §3
K562 [18] = assay: Potentiation of adriamycin-induced cytotoxic effect in human K562 cells assessed as cell survival rate at 1.25 to 5 uM after 72 hrs by MTS assay; assay type: functional, cell-based; outline: as §3
[19] = Reversal of p-glycoprotein-mediated multidrug-resistant in human K562/A02 cells assessed as increase of adriamycin-induced cytotoxic effect at 2.5 uM treated 24 hrs before adriamycin challenge followed by drug washout by MTS assay; assay type: cell-based
[20] = Reversal of p-glycoprotein-mediated multidrug-resistant in human K562/A02 cells assessed as increase of adriamycin-induced cytotoxic effect at 2.5 uM treated for 24 hrs followed by adriamycin treated 6 hrs after drug washout by MTS assay; assay type: cell-based
[21] = Reversal of p-glycoprotein-mediated multidrug-resistant in human K562/A02 cells assessed as increase of adriamycin-induced cytotoxic effect at 2.5 uM treated for 24 hrs followed by adriamycin treated 12 hrs after drug washout by MTS assay; assay type: cell-based
[22] = Reversal of p-glycoprotein-mediated multidrug-resistant in human K562/A02 cells assessed as increase of adriamycin-induced cytotoxic effect at 2.5 uM treated for 24 hrs followed by adriamycin treated 24 hrs after drug washout by MTS assay; assay type: cell-based; details: K562/A02, 24 h
[23] = Induction of ATPase activity of p-glycoprotein at 40 uM by luminescence assay relative to control
[24] = target: T1, ATP-dependent translocase ABCB1; assay: Inhibition of p-glycoprotein in human K562/A02 cells assessed as accumulation of adriamycin by flow cytometry; assay type: cell-based; outline: as §2
[25] = Reversal of p-glycoprotein-mediated multidrug-resistant in human K562/A02 cells assessed as increase of adriamycin-induced cytotoxic effect at 10 uM treated 24 hrs before adriamycin challenge followed by drug washout by MTS assay
[26] = Reversal of p-glycoprotein-mediated multidrug-resistant in human K562/A02 cells assessed as increase of adriamycin-induced cytotoxic effect at 10 uM treated for 24 hrs followed by adriamycin treated 6 hrs after drug washout by MTS assay
[27] = Reversal of p-glycoprotein-mediated multidrug-resistant in human K562/A02 cells assessed as increase of adriamycin-induced cytotoxic effect at 10 uM treated for 24 hrs followed by adriamycin treated 12 hrs after drug washout by MTS assay
[28] = Reversal of p-glycoprotein-mediated multidrug-resistant in human K562/A02 cells assessed as increase of adriamycin-induced cytotoxic effect at 10 uM treated for 24 hrs followed by adriamycin treated 24 hrs after drug washout by MTS assay; details: K562/A02, 24 h
[29] = Induction of ATPase activity of p-glycoprotein at 200 uM by luminescence assay relative to control
K562 [30] = assay: Ratio of IC50 for human K562/A02 cells expressing p-glycoprotein to IC50 for human K562 cells; assay type: functional

| Compound | IC50 [1] | IC50 (K562 [2]) | Activity [5] | Activity (K562 [8]) | other results |
| --- | --- | --- | --- | --- | --- |
| CCN1Cc2cc(OC)c3c(c2-c2c(cc(OC)c4c2OCO4)C1=O)OCO3 | > 100 µM | > 100 µM | – | – | – |
| COC(=O)c1cc(OC)c2c(c1-c1c(C(=O)OC)cc(OC)c3c1OCO3)OCO2 [BIFENDATE] | – | – | – | – | fold change (FC) [3]: 1.2 |
| COc1cc2c(c3c1OCO3)-c1c(cc(OC)c3c1OCO3)CN(CCc1ccccc1)C2 | 34.1 µM | 45.4 µM | 10% | 10% | Activity (K562/A02 [4]): Active; inhibition (INH) [6]: Not Active; inhibition (INH) [7]: Not Active; fold change (FC) [3]: 10.1; inhibition (INH) [9]: Dose-dependent effect; Activity (K562 [10]): inactive |
| CCCN1Cc2cc(OC)c3c(c2-c2c(cc(OC)c4c2OCO4)C1)OCO3 | 87.6 µM | 106 µM | 10% | 10% | – |
| CCN1Cc2cc(OC)c3c(c2-c2c(cc(OC)c4c2OCO4)C1)OCO3 | 117 µM | 125 µM | 10% | 10% | – |
| COc1cc2c(c3c1OCO3)-c1c(cc(OC)c3c1OCO3)CN(CCO)C2 | > 200 µM | > 200 µM | 10% | 10% | – |
| COc1cc2c(c3c1OCO3)-c1c(cc(OC)c3c1OCO3)CN(CCc1ccc3c(c1)OCO3)C2 | 46.9 µM | 53.7 µM | 10% | 10% | Activity (K562 [11]): inactive; inhibition (INH) [12]: Dose-dependent effect; inhibition (INH) [13]: Active; Activity (K562/A02 [4]): 8%; Activity (K562/A02 [14]): 30%; viability at 72 h, 1.25 µM [15]: 98%; Activity (K562/A02 [16]): 6%; Activity (K562/A02 [17]): Dose-dependent effect; Activity (K562 [18]): inactive; inhibition (INH) [6]: Not Active; inhibition (INH) [7]: Not Active; IC50 [19]: 1.78 µM; IC50 [20]: 2.47 µM; IC50 [21]: 5.03 µM; IC50 [22]: 10.3 µM; RLU [23]: 283000; fold change (FC) [3]: 11.2; inhibition (INH) [9]: Dose-dependent effect; Activity (K562 [10]): inactive; inhibition (INH) [24]: Dose-dependent effect |
| COc1ccc(CCN(C)CCCC(C#N)(c2ccc(OC)c(OC)c2)C(C)C)cc1OC (stereo unspecified) | – | – | – | – | Activity (K562 [11]): inactive; Activity (K562/A02 [16]): > 50%; IC50 [25]: 12.9 µM; IC50 [26]: 26.1 µM; IC50 [27]: 51.1 µM; IC50 [28]: 51.4 µM; inhibition (INH) [9]: Dose-dependent effect; Activity (K562 [10]): inactive; inhibition (INH) [24]: Dose-dependent effect |
| COc1cc2c(c3c1OCO3)-c1c(cc(OC)c3c1OCO3)CN(Cc1ccccc1)C2 | 112 µM | > 200 µM | 10% | 10% | inhibition (INH) [6]: Not Active; inhibition (INH) [7]: Not Active; inhibition (INH) [3]: Active; inhibition (INH) [9]: Dose-dependent effect; Activity (K562 [10]): inactive |
| CCCCN1Cc2cc(OC)c3c(c2-c2c(cc(OC)c4c2OCO4)C1)OCO3 | > 100 µM | 77.5 µM | – | – | – |
| COC(=O)CN1Cc2cc(OC)c3c(c2-c2c(cc(OC)c4c2OCO4)C1)OCO3 | > 100 µM | > 100 µM | – | – | – |
| CCCCN1Cc2cc(OC)c3c(c2-c2c(cc(OC)c4c2OCO4)C1=O)OCO3 | 44.6 µM | 41.7 µM | – | – | – |
| COc1cc2c(c3c1OCO3)-c1c(cc(OC)c3c1OCO3)CN(C)C2 | 107 µM | 140 µM | 10% | 10% | – |
| COC(=O)CN1Cc2cc(OC)c3c(c2-c2c(cc(OC)c4c2OCO4)C1=O)OCO3 | > 100 µM | > 100 µM | – | – | – |
| SODIUM ORTHOVANAD | – | – | – | – | RLU [29]: 282000 |
| COc1cc2c(c3c1OCO3)-c1c(cc(OC)c3c1OCO3)C(=O)N(Cc1ccccc1)C2 | 53.4 µM | 43.5 µM | – | – | – |
| COc1cccc2c1C(=O)c1c(O)c3c(c(O)c1C2=O)C[C@@](O)(C(=O)CO)C[C@@H]3O[C@H]1C[C@H](N)[C@H](O)[C@H](C)O1 [DOXORUBICIN] | 46.7 µM | – | – | – | Ratio IC50 (K562 [30]): 108 |
| COc1cc2c(c3c1OCO3)-c1c(cc(OC)c3c1OCO3)CN(c1ccccc1)C2 | > 100 µM | > 100 µM | – | – | – |
